T cruzi repl: inhibitors of intracellular T. cruzi growth, primary screen, luminescence, NIH3T3 host cells. T. cruzi beta-gal in NIH3T3, 90 h. actives 1.4% (n = 300,000). AID 1885, 2009. inhibition, % (test concentration not listed);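 active means mean inhibition across valid replicates above about 55%, limit read from the data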;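 further: signal also drops with host cell toxicity which is not excluded here; higher percent means less beta-gal luminescence so fewer parasites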
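Test system: β-gal T. cruzi (Tulahuen C4) inside NIH/3T3 cells / Quantity: 5,000 cells/well / Measured by: luminescence from GalScreen with 0.05% NP40, read after 60 min / Medium: DMEM plus 2% FBS / Measure: parasite load inhibition, % / Reagent: Tulahuen C4 trypomastigotes, 5000/well / Schedule: co-culture of at least 90 h after 3 h attachment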
NS3 helicase inh: inhibitors of HCV NS3 helicase, primary screen, biochemical, Cy5 molecular beacon fluorescence; Hepatitis C virus NS3 helicase; NS3 helicase DNA unwinding; inhibition, % at 10.9 µM; actives 0.56% (n = 290,000);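 active means inhibition above the mean of all tested compounds plus 3 SD, set per campaign, cut at about 35% in these data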
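System: NS3 helicase fragment of HCV / Schedule: 1 h at 25 °C / Control set: DMSO alone as 0% and 110 µM thioflavine S as 100% / Reagent: Cy5/quencher beacon DNA duplex and ATP to start / Technique: Cy5 fluorescence / Replication: singlicate / Evaluation: % inhibition of end-to-start signal ratio versus controls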
DNA FID counter: compounds displacing fluorescent DNA intercalator, primary screen, artefact control for HCV NS3 helicase inhibitor project, biochemical, FID fluorescence; DNA fluorescent intercalator displacement; inhibition, % at 7.9 µM; actives 0.17% (n = 290,000); in the data active means inhibition above about 37%;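 further: higher means more ethidium bromide displaced from hairpin DNA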
MEKK2mut PB1 HTS: MEK5 binding signal on mutant MEKK2 PB1, primary screen, biochemical, multiplex bead flow cytometry, Alexa488-MEK5; Alexa488-MEK5 binding to MEKK2 mutant; percent response, % at 10 µM; actives 0.35% (n = 290,000); in the data active means percent response above about 24%, passing the limit was not always enough
MEKK3 PB1 HTS: modulators of MEKK3-MEK5 PB1 binding, primary screen, biochemical, wildtype MEKK3, multiplex bead flow cytometry, Alexa488-MEK5. Mitogen-activated protein kinase kinase kinase 3 (Homo sapiens), Q99759. bead-based flow cytometry, Alexa488-MEK5 binding to MEKK3; actives lie on both sides; 0 = blocked by unlabeled MEK5, 100 = vehicle. binding response (% of control), % at 10 µM. actives 1.4% (n = 290,000);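 active means binding response more than 3 SD above or below the average of its plate-row segment, actives on both sides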;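 further: Alexa488 bead fluorescence after subtracting the streptavidin-only scavenger bead signal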
Target sequence (Q99759 whole entry, looked up): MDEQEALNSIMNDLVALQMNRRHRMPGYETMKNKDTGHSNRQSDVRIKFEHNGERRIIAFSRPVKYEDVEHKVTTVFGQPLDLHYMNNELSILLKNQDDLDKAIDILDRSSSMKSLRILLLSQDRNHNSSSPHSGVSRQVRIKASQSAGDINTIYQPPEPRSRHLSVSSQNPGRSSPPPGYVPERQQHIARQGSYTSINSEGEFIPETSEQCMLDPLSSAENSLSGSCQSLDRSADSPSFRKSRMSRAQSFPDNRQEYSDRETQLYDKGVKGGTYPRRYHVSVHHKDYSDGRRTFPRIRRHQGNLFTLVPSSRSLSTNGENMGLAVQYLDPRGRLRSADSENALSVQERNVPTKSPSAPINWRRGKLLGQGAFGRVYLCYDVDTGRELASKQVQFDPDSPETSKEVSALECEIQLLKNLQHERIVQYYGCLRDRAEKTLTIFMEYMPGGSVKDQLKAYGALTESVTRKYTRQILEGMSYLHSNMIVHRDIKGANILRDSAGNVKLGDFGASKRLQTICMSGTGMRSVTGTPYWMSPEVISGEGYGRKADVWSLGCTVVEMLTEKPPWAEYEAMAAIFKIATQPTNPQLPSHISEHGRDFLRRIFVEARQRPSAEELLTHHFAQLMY
MEKK2 WT-MEK5: modulators of MEK5 binding to wildtype MEKK2, primary screen, biochemical, multiplex bead flow cytometry, Alexa488-MEK5; Mitogen-activated protein kinase kinase kinase 2 (Homo sapiens), Q9Y2U5; Alexa488-MEK5 binding to MEKK2 WT; actives lie on both sides; binding response (% of control), % at 10 µM; actives 1.1% (n = 290,000); AID 1531, 2009; in the data active means binding response below about 67% or above about 130%
A number is an active result; [ ] = another dose, or the depositor's remark. Most compounds without a hit are left out; they make up all but 4.1% or so of the library.

For COc1ccccc1N1CCN(CCCOc2ccc(F)cc2)CC1 the results were T cruzi repl inactive, NS3 helicase inh inactive, DNA FID counter inactive, MEKK2mut PB1 HTS inactive, MEKK3 PB1 HTS inactive and MEKK2 WT-MEK5 inactive.
`CC1C(=O)OC2C1CCC1(C)CCC(=O)C(C)C21` (configuration not stated) gave T cruzi repl 54.7, NS3 helicase inh inactive, DNA FID counter inactive, MEKK2mut PB1 HTS inactive, MEKK3 PB1 HTS inactive and MEKK2 WT-MEK5 inactive.
For CCn1c(SCC(=O)Nc2sc3c(c2C#N)CCCC3)nnc1-c1ccco1 the results were T cruzi repl 55, NS3 helicase inh inactive, DNA FID counter inactive, MEKK2mut PB1 HTS inactive, MEKK3 PB1 HTS inactive and MEKK2 WT-MEK5 inactive.
Screening O=C(N/N=C/c1ccc([N+](=O)[O-])o1)c1cc(-c2ccc(-c3ccccc3)cc2)nc2ccccc12 returned T cruzi repl inactive, NS3 helicase inh inactive, DNA FID counter inactive, MEKK2mut PB1 HTS inactive, MEKK3 PB1 HTS inactive and MEKK2 WT-MEK5 inactive.
`Cc1ccc2nc(NC(=O)c3ccccn3)sc2c1` gave T cruzi repl 69.3, NS3 helicase inh inactive, DNA FID counter inactive, MEKK2mut PB1 HTS inactive, MEKK3 PB1 HTS inactive and MEKK2 WT-MEK5 inactive.
Screening CCOc1ccc(-n2c(N)c(-c3nc4ccccc4[nH]3)sc2=S)cc1 returned T cruzi repl inactive, NS3 helicase inh inactive, DNA FID counter inactive, MEKK2mut PB1 HTS inactive, MEKK3 PB1 HTS inactive and MEKK2 WT-MEK5 inactive.
Screening Cc1nnc(SC(C)C(=O)NC2CCCCC2C)s1 (configuration not stated) returned T cruzi repl inactive.
Screening CC(C(=O)NC1C(=O)N2C(C(=O)O)=C(CSc3nnnn3C)CSC12)n1cc(Cl)cn1 (configuration not stated) returned T cruzi repl inactive, NS3 helicase inh inactive, DNA FID counter inactive, MEKK2mut PB1 HTS inactive, MEKK3 PB1 HTS inactive and MEKK2 WT-MEK5 inactive.
Screening C=CCOc1ccc(Br)cc1CNCCCN1CCOCC1 returned T cruzi repl inactive, NS3 helicase inh inactive, DNA FID counter inactive, MEKK2mut PB1 HTS inactive, MEKK3 PB1 HTS inactive and MEKK2 WT-MEK5 inactive.
Cc1ccc2cc(/C=N/NC(=O)[C@H]3C[C@@H]3c3ccccc3)c(Cl)nc2c1 was read as T cruzi repl 55, NS3 helicase inh inactive, DNA FID counter inactive, MEKK2mut PB1 HTS inactive, MEKK3 PB1 HTS inactive and MEKK2 WT-MEK5 inactive.
`CC(C)(C)c1nc(NC(=O)Nc2ccccc2)sc1Br` gave T cruzi repl 57, NS3 helicase inh inactive, DNA FID counter inactive, MEKK2mut PB1 HTS inactive, MEKK3 PB1 HTS inactive and MEKK2 WT-MEK5 inactive.
For Cn1c(SCC(=O)N/N=C/c2ccc([N+](=O)[O-])s2)nnc1-c1ccccc1 the results were T cruzi repl 57.8, NS3 helicase inh inactive, DNA FID counter inactive, MEKK2mut PB1 HTS inactive, MEKK3 PB1 HTS inactive and MEKK2 WT-MEK5 inactive.
`Cc1cc2ccccn2c1C(=O)c1ccc([N+](=O)[O-])o1` gave T cruzi repl 73.6, NS3 helicase inh inactive, DNA FID counter inactive, MEKK2mut PB1 HTS inactive, MEKK3 PB1 HTS inactive and MEKK2 WT-MEK5 inactive.
`COc1cccc(NC(=O)c2cc3ccccc3oc2=O)c1` gave T cruzi repl inactive, NS3 helicase inh inactive, DNA FID counter inactive, MEKK2mut PB1 HTS inactive, MEKK3 PB1 HTS inactive and MEKK2 WT-MEK5 inactive.
For Cc1ccc(C)c(OCCCCn2ccnc2)c1 the results were T cruzi repl 71.4, NS3 helicase inh inactive, DNA FID counter inactive, MEKK2mut PB1 HTS inactive, MEKK3 PB1 HTS inactive and MEKK2 WT-MEK5 inactive.
C/C(=N\Nc1nc2ccccc2[nH]1)c1ccc2c(c1)OCCO2 was read as T cruzi repl 57, NS3 helicase inh inactive, DNA FID counter inactive, MEKK2mut PB1 HTS inactive, MEKK3 PB1 HTS inactive and MEKK2 WT-MEK5 inactive.
For Cc1nnc(-c2cccc(Br)c2)c2cn(-c3cccc(Br)c3)nc12 the results were T cruzi repl 60, NS3 helicase inh inactive, DNA FID counter inactive, MEKK2mut PB1 HTS inactive, MEKK3 PB1 HTS inactive and MEKK2 WT-MEK5 inactive.
`Cc1c(N2C(=O)c3ccc4c5c(ccc(c35)C2=O)CC4)c(=O)n(-c2ccccc2)n1C` gave T cruzi repl inactive, NS3 helicase inh inactive, DNA FID counter inactive, MEKK2mut PB1 HTS inactive, MEKK3 PB1 HTS inactive and MEKK2 WT-MEK5 inactive.
For Clc1ccc(Oc2nc3c(Cl)cccc3s2)cc1Cl the results were T cruzi repl inactive, NS3 helicase inh inactive, DNA FID counter inactive, MEKK2mut PB1 HTS inactive, MEKK3 PB1 HTS inactive and MEKK2 WT-MEK5 inactive.
CCCn1c(=N)n(CC(=O)C(C)(C)C)c2ccccc21 was read as T cruzi repl inactive, NS3 helicase inh inactive, DNA FID counter inactive, MEKK2mut PB1 HTS inactive, MEKK3 PB1 HTS inactive and MEKK2 WT-MEK5 inactive.
COc1cc(C2C(C(=O)OC(C)C)=C(C)Nc3[nH]c(=O)[nH]c(=O)c32)ccc1O (configuration not stated) was read as T cruzi repl inactive, NS3 helicase inh inactive, DNA FID counter inactive, MEKK2mut PB1 HTS inactive, MEKK3 PB1 HTS 61.0[inhibitor] and MEKK2 WT-MEK5 70.0[inhibitor].
Screening CCCCC(=O)NC(c1ccc(N(C)C)cc1)c1ccc2cccnc2c1O (configuration not stated) returned T cruzi repl 56.6, NS3 helicase inh inactive, DNA FID counter inactive, MEKK2mut PB1 HTS inactive, MEKK3 PB1 HTS inactive and MEKK2 WT-MEK5 inactive.
`C/C(Cl)=C/Cc1c(C)[nH]c2c(ccc3ccccc32)c1=O` gave T cruzi repl inactive, NS3 helicase inh inactive, DNA FID counter inactive, MEKK2mut PB1 HTS inactive, MEKK3 PB1 HTS inactive and MEKK2 WT-MEK5 inactive.
COc1ccc(C(=O)/C=C/c2cn(CC(O)CN3CCN(C)CC3)c3ccccc23)cc1OC (configuration not stated) was read as T cruzi repl inactive, NS3 helicase inh inactive, DNA FID counter inactive, MEKK2mut PB1 HTS inactive, MEKK3 PB1 HTS inactive and MEKK2 WT-MEK5 inactive.
`COc1ccc(N(C)C(=O)c2onc3c2CCCC3)cc1` gave T cruzi repl inactive, NS3 helicase inh inactive, DNA FID counter inactive, MEKK2mut PB1 HTS inactive, MEKK3 PB1 HTS inactive and MEKK2 WT-MEK5 inactive.
For C=CCN(CC=C)S(=O)(=O)c1ccc(NC(=S)NC(=O)C2CC2)cc1 the results were T cruzi repl inactive, NS3 helicase inh inactive, DNA FID counter inactive, MEKK2mut PB1 HTS inactive, MEKK3 PB1 HTS inactive and MEKK2 WT-MEK5 inactive.

Screening data deposited in PubChem BioAssay by several laboratories.
